The test system of test [1] is Mus musculus. Kind of test: Effect on locomotor activity in Swiss Albino mouse assessed as number of crossings in 6 mins at 0.3 mg/kg administered 30 mins before the test. In kind it is functional. The method, boiled down: (§1)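 Male Albino Swiss mice given compound ip (1% Tween 80, 10 ml/kg) 30 min before placement singly in plastic cages in a multichannel photobeam activity monitor; ambulation crossings counted over the first 6 min and over a 30 min session. n = 9-10 per group; ANOVA then Dunnett's test.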

The test system of test [2] is Mus musculus. Description: Effect on locomotor activity in Swiss Albino mouse assessed as number of crossings in 30 mins at 0.3 mg/kg administered 30 mins before the test. In kind it is functional. The gist of the method: as §1
Test [3] is described as follows: Displacement of [3H]prazosin from adrenergic alpha1 receptor in rat cortical membranes. In kind it is cell membranes, Membrane. The gist of the method:
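Rat cortical membranes with [3H]-prazosin; phentolamine defines nonspecific binding. 7–9 drug concentrations in triplicate, at least three separate experiments; stopped by GF/B filtration with three ice-cold buffer washes, bound radioactivity by liquid scintillation counting; Ki from non-linear regression and Cheng-Prusoff equation.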
Background: In a radioligand displacement assay an active substance lowers the binding of a labelled ligand.

For test [4], the system named is Mus musculus. Kind of test: Antidepressant activity in Swiss Albino mouse assessed as immobility time during final 4 mins of 6 mins session at 5 mg/kg administered 30 mins before the test by forced-swimming test. In kind it is functional. The gist of the method: (§2)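 Male Albino Swiss mice (24–28 g), compound given ip in 1% aqueous Tween 80 (10 ml/kg), 30 min before test. Mouse placed singly in glass cylinder (25 cm high, 10 cm diameter) holding 6 cm water at 23–25 °C for 6 min; immobility (floating, only small head-keeping movements) timed over last 4 min. n = 9-10 per group; one-way ANOVA then Dunnett's test.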

In test [5] the test system is Mus musculus. Description: Antidepressant activity in Swiss Albino mouse assessed as immobility time during final 4 mins of 6 mins session at 2.5 mg/kg administered 30 mins before the test by forced-swimming test. In kind it is functional. The method, boiled down:
as §2

In test [6] the test system is Mus musculus. Kind of test: Effect on locomotor activity in Swiss Albino mouse assessed as number of crossings in 30 mins at 1 mg/kg administered 30 mins before the test. In kind it is functional. The method, boiled down:
as §1

The subject of test [7] is Mus musculus. Kind of test: Effect on locomotor activity in Swiss Albino mouse assessed as number of crossings in 6 mins at 1 mg/kg administered 30 mins before the test. In kind it is functional. The gist of the method:
as §1

Test [8] has as its system Mus musculus. Description: Antidepressant activity in Swiss Albino mouse assessed as immobility time during final 4 mins of 6 mins session at 1.25 mg/kg administered 30 mins before the test by forced-swimming test. In kind it is functional. The method, boiled down:
as §2

In test [9] the target is 5-hydroxytryptamine receptor 7 (Homo sapiens, UniProt P34969). Kind of test: Displacement of [3H]5-CT from human 5HT7 expressed in HEK293 cells. In kind it is cell-based. The gist of the method: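 HEK293 cells stably transfected with human 5-HT7(b) cDNA; membranes (10 µg protein) incubated 1 h at 37 °C in 50 mM Tris-HCl pH 7.4 with 4 mM MgCl2, 0.1 mM pargyline, 0.1% ascorbic acid, 0.5 nM [3H]-5-CT and 7–9 test concentrations in triplicate; 10 µM 5-HT defines nonspecific binding. GF/B filtration, scintillation counting; Ki via Cheng-Prusoff from ≥3 experiments.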

For test [10], the system named is Mus musculus. Kind of test: Anxiolytic activity in Swiss Albino mouse assessed as number of punished crossings for 60 secs at 1.25 mg/kg administered 30 mins before the test by four-plate test. In kind it is functional. The gist of the method: (§3)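 Male Albino Swiss mice (24–28 g), compound suspended in 1% aqueous Tween 80, given ip (10 ml/kg). Mouse placed in box with four metal floor plates, 15 s exploration, then floor electrified (120 V, 0.5 s) at each plate-to-plate crossing, no new shock for 3 s. Punished crossings counted over 60 s. n = 9-10/group; one-way ANOVA then Dunnett's test.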

Test [11] has as its system Mus musculus. Description: Anxiolytic activity in Swiss Albino mouse assessed as number of punished crossings for 60 secs at 5 mg/kg administered 30 mins before the test by four-plate test. In kind it is functional. The method, boiled down: (§4)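 Male Albino Swiss mice dosed ip (1% aqueous Tween 80, 10 ml/kg) 30 min beforehand. Opaque box floored with four metal plates; 15 s free exploration, then each plate-to-plate crossing triggers a 0.5 s, 120 V floor shock, with no new shock for 3 s if running continues. Punished crossings counted over 60 s; n = 9-10, ANOVA plus Dunnett's test.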

For test [12], the system named is Mus musculus. Description: Anxiolytic activity in Swiss Albino mouse assessed as number of punished crossings for 60 secs at 2.5 mg/kg administered 30 mins before the test by four-plate test. In kind it is functional. The gist of the method: as §3
Test [13] is filed under the species Mus musculus. The note with it: Swiss Albino, 2.5 mg/kg.
Test [14] addresses T1, 5-hydroxytryptamine receptor 1A (Rattus norvegicus, UniProt P19327).
T1 sequence (P19327 whole entry): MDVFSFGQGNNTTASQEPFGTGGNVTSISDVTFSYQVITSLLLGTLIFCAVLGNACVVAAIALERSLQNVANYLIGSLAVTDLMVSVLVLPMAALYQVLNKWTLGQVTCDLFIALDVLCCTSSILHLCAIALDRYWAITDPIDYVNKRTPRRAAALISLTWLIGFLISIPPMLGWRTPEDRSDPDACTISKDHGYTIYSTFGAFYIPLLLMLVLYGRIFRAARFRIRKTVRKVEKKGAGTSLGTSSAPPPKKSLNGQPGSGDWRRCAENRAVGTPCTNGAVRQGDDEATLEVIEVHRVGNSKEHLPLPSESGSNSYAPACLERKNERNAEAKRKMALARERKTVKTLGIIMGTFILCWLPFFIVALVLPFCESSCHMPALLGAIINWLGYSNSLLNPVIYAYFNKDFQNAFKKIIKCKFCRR
Description: Displacement of [3H]8-OH-DPAT from 5HT1A in rat hippocampal membranes. In kind it is cell membranes, Hippocampus, Membrane. The method, boiled down: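 Rat hippocampal membranes, [3H]-8-OH-DPAT as radioligand, 5-HT defining nonspecific binding. 7–9 drug concentrations run in triplicate, at least three separate experiments. Filtration through GF/B filters with three ice-cold buffer washes, scintillation counting. Ki from non-linear regression of binding isotherms via Cheng-Prusoff equation.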

Test [15] is filed under the species Mus musculus. The note with it: Swiss Albino, 5 mg/kg.
For test [16], the system named is Rattus norvegicus. Kind of test: Effect on 8-OH-DPAT-induced lower lip retraction in Wistar rat at 0.1 mg/kg. In kind it is functional.
The subject of test [17] is Mus musculus. Description: Antidepressant activity in Swiss Albino mouse assessed as immobility time during final 4 mins of 6 mins session at 1 mg/kg administered 30 mins before the test by forced-swimming test. In kind it is functional. The method, boiled down: as §2
Test [18] relates to Rattus norvegicus. Kind of test: Effect on lower lip retraction in Wistar rat at 0.3 mg/kg. In kind it is functional. The gist of the method: (§5)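 Male Wistar rats (290–310 g) dosed ip in 1% Tween 80 (2 ml/kg), caged singly; lower lip retraction scored 15, 30 and 45 min after dosing as 0 (incisors not visible), 0.5 (partly) or 1 (completely visible), totals up to 3 per rat. n = 6 per group; one-way ANOVA followed by Dunnett's test.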

The species entered for test [19] is Mus musculus. Particulars: Swiss Albino, 2.5 mg/kg. The source holds these as a separate data set.
In the next test the target is D(2) dopamine receptor (Rattus norvegicus, UniProt P61169). Kind of test: Displacement of [3H]spiperone from dopamine D2 receptor in rat striatal membranes. In kind it is cell membranes, Membrane. The method, boiled down:
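Competition binding on rat striatal membranes using [3H]-spiperone, butaclamol for nonspecific binding; filtration through GF/B filters and scintillation counting. Run at two compound concentrations, each in triplicate, and affinity expressed as estimated Ki.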

Test [20] is filed under the species Mus musculus. The note with it: Swiss Albino, 5 mg/kg. The source holds these as a separate data set.
The species entered for test [21] is Mus musculus. Particulars: Swiss Albino, 5 mg/kg. This is another data set of the same source.
The species named for test [22] is Mus musculus. The note with it: Swiss Albino, 2.5 mg/kg. The source holds these as a separate data set.
The species entered for test [23] is Mus musculus. The note with it: Swiss Albino, 2.5 mg/kg. This is another data set of the same source.
Test [24] has as its system Mus musculus. Kind of test: Anxiolytic activity in Swiss Albino mouse assessed as number of punished crossings for 60 secs at 1 mg/kg administered 30 mins before the test by four-plate test. In kind it is functional. The method, boiled down:
as §4

For test [25], the species on record is Mus musculus. The note with it: Swiss Albino, 5 mg/kg. This is another data set of the same source.
Test [26] deals with Rattus norvegicus. Kind of test: Effect on lower lip retraction in Wistar rat at 0.1 mg/kg. In kind it is functional. The gist of the method: as §5
Test [27] deals with Rattus norvegicus. Kind of test: Effect on lower lip retraction in Wistar rat at 1 mg/kg. In kind it is functional. The method, boiled down: as §5
Test [28] is filed under the species Mus musculus. The note with it: Swiss Albino, 5 mg/kg. This is another data set of the same source.
The subject of test [29] is Mus musculus. Kind of test: Anxiolytic activity in Swiss Albino mouse assessed as number of punished crossings for 60 secs at 0.3 mg/kg administered 30 mins before the test by four-plate test. In kind it is functional. The gist of the method:
as §4

For test [30], the species on record is Mus musculus. The note with it: Swiss Albino, 5 mg/kg. The source holds these as a separate data set.
The test system of test [31] is Mus musculus. Kind of test: Antidepressant activity in Swiss Albino mouse assessed as immobility time during final 4 mins of 6 mins session at 0.1 mg/kg administered 30 mins before the test by forced-swimming test. In kind it is functional. The gist of the method: as §2
Test [32] deals with Mus musculus. Kind of test: Antidepressant activity in Swiss Albino mouse assessed as immobility time during final 4 mins of 6 mins session at 0.3 mg/kg administered 30 mins before the test by forced-swimming test. In kind it is functional. The gist of the method:
as §2

Activity, Ki and deltaT data for two compounds are collected here from ChEMBL document CHEMBL1139831, “The influence of modifications in imide fragment structure on 5-HT(1A) and 5-HT(7) receptor affinity and in vivo pharmacological properties of some new 1-(m-trifluoromethylphenyl)piperazines” (Bioorg Med Chem, 2007).

Sequence of 5-hydroxytryptamine receptor 7 (P34969 whole entry): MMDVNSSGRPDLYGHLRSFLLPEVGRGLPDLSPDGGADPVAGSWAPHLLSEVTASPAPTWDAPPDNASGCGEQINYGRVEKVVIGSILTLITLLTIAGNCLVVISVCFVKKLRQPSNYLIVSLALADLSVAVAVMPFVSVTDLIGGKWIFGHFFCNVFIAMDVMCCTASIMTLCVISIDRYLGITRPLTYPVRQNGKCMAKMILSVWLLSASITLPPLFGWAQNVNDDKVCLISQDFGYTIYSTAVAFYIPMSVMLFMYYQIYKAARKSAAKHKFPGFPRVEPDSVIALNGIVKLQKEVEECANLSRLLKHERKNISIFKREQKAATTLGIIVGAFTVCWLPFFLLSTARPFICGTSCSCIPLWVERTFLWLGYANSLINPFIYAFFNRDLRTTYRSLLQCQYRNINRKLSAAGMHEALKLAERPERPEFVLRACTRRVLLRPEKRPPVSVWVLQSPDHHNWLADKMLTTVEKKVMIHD
Sequence of D(2) dopamine receptor (P61169 whole entry): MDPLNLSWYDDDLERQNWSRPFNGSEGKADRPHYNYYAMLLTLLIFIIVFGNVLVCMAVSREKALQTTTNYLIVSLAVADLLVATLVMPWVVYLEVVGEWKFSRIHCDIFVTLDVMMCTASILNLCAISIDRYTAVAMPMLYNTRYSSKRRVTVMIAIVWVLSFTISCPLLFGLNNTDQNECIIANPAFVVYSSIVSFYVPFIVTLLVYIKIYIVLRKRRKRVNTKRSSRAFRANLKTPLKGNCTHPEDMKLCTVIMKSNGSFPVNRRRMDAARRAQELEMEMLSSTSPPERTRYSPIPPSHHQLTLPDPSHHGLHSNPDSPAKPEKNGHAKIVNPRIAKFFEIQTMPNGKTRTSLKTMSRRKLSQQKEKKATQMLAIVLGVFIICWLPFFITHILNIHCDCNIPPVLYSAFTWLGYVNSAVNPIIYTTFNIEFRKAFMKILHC

What is called Ki is a measure of affinity in units of concentration, obtained from inhibition or displacement. The low end stands for tighter binding, the high end for weaker binding. For `CC1(C)CC(=O)N(C2CCC(N3CCN(c4cccc(C(F)(F)F)c4)CC3)CC2)C(=O)C1` (stereo not given), the Activity with Mus musculus [1] is 212; in the test with Mus musculus [2], 630.1; with Mus musculus [4], 113.3 s; in the test on Mus musculus [5] it was 98.2 s; in the test with Mus musculus [6], 535.3; in the test on Mus musculus [7], 211.7. The Activity is listed as 150.4 s with Mus musculus [8], 4.4 in the test with Mus musculus [10], 4.6 in the test on Mus musculus [11] and 4.6 with Mus musculus [12]. Moreover, the Ki in test [3] is 268 nM; in test [9] it was 221 nM.

`O=C1CCCC(=O)N1C1CCC(N2CCN(c3cccc(C(F)(F)F)c3)CC2)CC1` (trans isomer): the Activity in the test with Mus musculus [1] is 208.2; in the test with Mus musculus [2], 537.7; in the test on Rattus norvegicus [16] it was 2.6; with Mus musculus [17], 77.7 s; in the test on Rattus norvegicus [18], 2.4; in the test with Mus musculus [6], 374.3. In addition, the Activity was found to be 3.9 in the test with Mus musculus [24]; 1.3 with Rattus norvegicus [26]; 121.6 in the test on Mus musculus [7]; 3 in the test on Rattus norvegicus [27]; 3.9 in the test on Mus musculus [29]; 4.2 in the test on Mus musculus [11]. The values for the Activity in the test on Mus musculus [31] and in the test with Mus musculus [32] were 128.3 s and 70.1 s, respectively. In addition, the deltaT in the test filed under Mus musculus [13] is -0.5 °C; in the test filed under Mus musculus [15] it was -1.5 °C; in the test listed under Mus musculus [19], -0.7 °C; in the test listed under Mus musculus [20], -1.5 °C; in the test filed under Mus musculus [21], -1.2 °C; in the test listed under Mus musculus [22] it was -0.5 °C. The deltaT in the test listed under Mus musculus [23] is -0.3 °C; in the test filed under Mus musculus [25], -1.2 °C; in the test filed under Mus musculus [28], -1.3 °C; in the test filed under Mus musculus [30], -1.6 °C. The Ki in test [14] is 2.6 nM; in test [3], 85 nM; on D(2) dopamine receptor it was more than 5000 nM; in [9] it was 1200 nM.
